According to ChEMBL document CHEMBL1641443, “Design, synthesis and biological evaluation of small molecule inhibitors of CD4-gp120 binding based on virtual screening” (Bioorg Med Chem, 2011):

Key:
[1] = target: Envelope glycoprotein gp160 (Human immunodeficiency virus type 1 group M subtype B (isolate YU-2)(HIV-1), UniProt P35961); assay: Binding affinity to HIV1 YU2 gp120 by isothermal titration calorimetry assay; design: species or system Human immunodeficiency virus type 1 (isolate YU2)
Procedure, shortened: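 ITC at 25 °C. Cell held gp120 at about 2 μM in PBS pH 7.4 with 2% DMSO. Heat per injection taken from the integrated signal. Kd from a single run unless noted otherwise.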

[2] = tested on: Human immunodeficiency virus 1; assay: Antiviral activity against recombinant HIV1 YU2 in Cf2Th-CCR5 cells assessed as viral infectivity by luciferase assasy relative to JRC-II-191; format: functional, isolate YU2

| Structure (SMILES) | Kd ([1]; read-out: Kd) [nM] | fold change (FC) [2] | Kd [1] |
| --- | --- | --- | --- |
| CCCN1CCCC(NC(=O)C(=O)Nc2ccc(Cl)c(F)c2)C1 (centres undefined) | 3300 | 0.5 | – |
| CC1(C)CC(NC(=O)C(=O)Nc2ccc(Cl)c(F)c2)CC(C)(C)N1 | – | 1 | – |
| CC1(C)CC(CNC(=O)C(=O)Nc2ccc(Cl)c(F)c2)CC(C)(C)N1 | 2200 | 0.09 | – |
| CC1(C)CC(NC(=O)CC(=O)Nc2ccc(Br)cc2)CC(C)(C)N1 | – | 0 | – |
| CC1(C)CC(NC(=O)CCC(=O)Nc2ccc(Br)cc2)CC(C)(C)N1 | – | 0 | – |
| CN(C(=O)C(=O)NC1CC(C)(C)NC(C)(C)C1)c1ccc(Cl)cc1 | – | 0 | – |
| CN(C(=O)C(=O)Nc1ccc(Cl)c(F)c1)C1CC(C)(C)NC(C)(C)C1 | – | 0 | – |
| CC1(C)CC(NCC(=O)Nc2ccc(Cl)c(F)c2)CC(C)(C)N1 | – | 0 | – |
| CN1CCC(NC(=O)C(=O)Nc2ccc(Cl)c(F)c2)CC1 | 9400 | 0.1 | – |
| CCCN1CCC(NC(=O)C(=O)Nc2ccc(Cl)c(F)c2)CC1 | 4200 | 0.2 | – |
| CC(C)N1CCC(NC(=O)C(=O)Nc2ccc(Cl)c(F)c2)CC1 | 1900 | 0 | – |
| CC(C)(C)OC(=O)N1CCC(NC(=O)C(=O)Nc2ccc(Cl)c(F)c2)CC1 | – | 0 | – |
| O=C(Nc1ccc(Cl)c(F)c1)C(=O)NC1CCN(C(=O)c2ccccc2)CC1 | – | 0 | – |
| O=C(NCC1CCNCC1)C(=O)Nc1ccc(Cl)c(F)c1 | 3000 | 0 | – |
| CN1CCC(CNC(=O)C(=O)Nc2ccc(Cl)c(F)c2)CC1 | 4300 | 0.3 | – |
| CC1(C)CC(NC(=O)C(=O)Nc2ccc(Cl)c(F)c2)CC(C)(C)C1 | – | 0.1 | Not Active |

| Structure (SMILES) | Kd ([1]; read-out: Kd) [nM] | fold change (FC) [2] | Kd [1] |
| --- | --- | --- | --- |
| CC1(C)C2CCC1(C)C(NC(=O)C(=O)Nc1ccc(Cl)c(F)c1)C2 (centres undefined) | – | 0 | Not Active |
| CC1(C)CC(NC(=O)C(=O)Nc2ccc(Cl)c(F)c2)CC(C)(C)O1 | 1000 | 0 | – |
| CN1CCCC(NC(=O)C(=O)Nc2ccc(Cl)c(F)c2)C1 (centres undefined) | 4200 | 0.7 | – |
| CN1CCCC(CNC(=O)C(=O)Nc2ccc(Cl)c(F)c2)C1 (centres undefined) | 2500 | 0.3 | – |
| CC(C)N1CCCCC1CCNC(=O)C(=O)Nc1ccc(Cl)c(F)c1 (centres undefined) | 2300 | 0 | – |
| Cc1n[nH]c(C)c1CNC(=O)C(=O)Nc1ccc(Cl)c(F)c1 | 4000 | 0.1 | – |
| O=C(Nc1ccc(Cl)c(F)c1)C(=O)NC1CCc2[nH]ncc2C1 (centres undefined) | – | 0 | Not Active |
| O=C(NC[C@@]12CCC[C@@H]1CNC2)C(=O)Nc1ccc(Cl)c(F)c1 | 3100 | 0 | – |
| O=C(NCC1NCCc2ccccc21)C(=O)Nc1ccc(Cl)c(F)c1 (centres undefined) | 1200 | 0.6 | – |
| CCN1CCCC1CNC(=O)C(=O)Nc1ccc(Cl)c(F)c1 (centres undefined) | 2100 | 0 | – |
| O=C(Nc1ccc(Cl)c(F)c1)C(=O)N[C@@H]1CCN(Cc2ccccc2)C1 | – | 0 | Not Active |
| O=C(Nc1ccc(Cl)c(F)c1)C(=O)NC1CCNC2(CCC2)C1 (centres undefined) | 600 | 2.6 | – |
| C[C@@H]1CCC[C@H](C)N1CCNC(=O)C(=O)Nc1ccc(Cl)c(F)c1 | 1600 | 0.2 | – |
| O=C(NCC1CCCN(CCO)C1)C(=O)Nc1ccc(Cl)c(F)c1 (centres undefined) | 3200 | 0 | – |
| CC1(C)O[C@@H](CN)[C@H](CNC(=O)C(=O)Nc2ccc(Cl)c(F)c2)O1 | 2600 | 1.5 | – |
